Assay results published in ChEMBL document CHEMBL2010803, “Novel NSAID 1-acyl-4-cycloalkyl/arylsemicarbazides and 1-acyl-5-benzyloxy/hydroxy carbamoylcarbazides as potential anticancer agents and antioxidants” (Eur J Med Chem, 2012).
The source made the active and inactive calls. The rule behind the calls is not given here.

Assays:
[1] = system: Respiratory syncytial virus; assay: Antiviral activity against RSV infected in human cervix carcinoma cells assessed as inhibition of virus-induced cytopathic effect at 0.32 to 100 uM; assay type: functional, organism-based
Procedure, shortened: (§1)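 Confluent cell cultures were infected with 100 CCID50 of virus in the presence of test compound at 100, 40, 8, 1.6 and 0.32 μM. Cytopathic effect was scored once it was complete in untreated infected controls.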

Coxsackievirus B4 [2] = assay: Antiviral activity against Coxsackievirus B4 infected in human cervix carcinoma cells assessed as inhibition of virus-induced cytopathic effect at 0.32 to 100 uM; assay type: functional, organism-based; procedure, shortened: as §1
CCRF-CEM = assay: Cytostatic activity against human CEM cells after 3 days by coulter counter analysis; assay type: functional, cell-based; settings: 72 h
Procedure, shortened: (§2)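 300,000–500,000 cells/ml mixed 1:1 with compound dilutions and incubated at 37 °C for 2 days (L1210) or 3 days (CEM, HeLa). Cell number counted with a Coulter counter; HeLa trypsinized before counting.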

HeLa = assay: Cytostatic activity against human HeLa cells after 3 days by coulter counter analysis; assay type: functional, cell-based; settings: 72 h; procedure, shortened: as §2
HCT-116 = assay: Cytostatic activity against human HCT116 cells after 72 hrs by MTT assay; assay type: functional, cell-based; settings: HCT-116, 72 h
Procedure, shortened: (§3)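 Monolayers in DMEM with 10% FBS, 2 mM L-glutamine and penicillin/streptomycin, 37 °C, 5% CO2. Seeded at 1–3 × 10^4 cells/ml, then compound added in tenfold dilutions (10⁻⁸–10⁻⁴ M) for 72 h. MTT read at 570 nm; percent growth taken against time-zero and untreated controls. IC50 by linear regression; quadruplicate, at least two experiments.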

MCF7 = assay: Cytostatic activity against human MCF7 cells after 72 hrs by MTT assay; assay type: functional, cell-based; settings: MCF7, 72 h; procedure, shortened: as §3
NCI-H460 = assay: Cytostatic activity against human NCI-H460 cells after 72 hrs by MTT assay; assay type: functional, cell-based; settings: NCI-H460, 72 h; procedure, shortened: as §3
HaCaT = assay: Cytostatic activity against human HaCaT cells after 72 hrs by MTT assay; assay type: ADME, cell-based; procedure, shortened: as §3
Human alphaherpesvirus 1 = assay: Antiviral activity against HSV1 KOS infected in human lung fibroblast assessed as inhibition of virus-induced cytopathic effect at 0.32 to 100 uM; assay type: functional, organism-based; procedure, shortened: as §1
Human alphaherpesvirus 2 = assay: Antiviral activity against HSV2 G infected in human lung fibroblast assessed as inhibition of virus-induced cytopathic effect at 0.32 to 100 uM; assay type: functional, organism-based; settings: strain G; procedure, shortened: as §1
Vaccinia virus = assay: Antiviral activity against Vaccinia virus infected in human lung fibroblast assessed as inhibition of virus-induced cytopathic effect at 0.32 to 100 uM; assay type: functional, organism-based; settings: Orthopoxvirus vaccinia
[3] = system: Vesicular stomatitis virus; assay: Antiviral activity against VSV infected in human lung fibroblast assessed as inhibition of virus-induced cytopathic effect at 0.32 to 100 uM; assay type: functional, organism-based
Human respirovirus 3 = assay: Antiviral activity against Parainfluenza virus 3 infected in african green monkey Vero cells assessed as inhibition of virus-induced cytopathic effect at 0.32 to 100 uM; assay type: functional, organism-based; procedure, shortened: as §1
[4] = system: Mammalian orthoreovirus 1; assay: Antiviral activity against Reovirus-1 infected in african green monkey Vero cells assessed as inhibition of virus-induced cytopathic effect at 0.32 to 100 uM; assay type: functional, organism-based; procedure, shortened: as §1
Sindbis virus = assay: Antiviral activity against Sindbis virus infected in african green monkey Vero cells assessed as inhibition of virus-induced cytopathic effect at 0.32 to 100 uM; assay type: functional, organism-based; procedure, shortened: as §1
Coxsackievirus B4 [5] = assay: Antiviral activity against Coxsackievirus B4 infected in african green monkey Vero cells assessed as inhibition of virus-induced cytopathic effect at 0.32 to 100 uM; assay type: functional, organism-based; procedure, shortened: as §1
Punta Toro virus = assay: Antiviral activity against Punta Toro virus infected in african green monkey Vero cells assessed as inhibition of virus-induced cytopathic effect at 0.32 to 100 uM; assay type: functional, organism-based; procedure, shortened: as §1
[6] = system: Vesicular stomatitis virus; assay: Antiviral activity against Vesicular stomatitis virus infected in human cervix carcinoma cells assessed as inhibition of virus-induced cytopathic effect at 0.32 to 100 uM; assay type: functional, organism-based
Procedure, shortened: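 Confluent human cervix carcinoma (HeLa) cultures received 100 CCID50 of VSV together with the compound at 100, 40, 8, 1.6 or 0.32 μM. Cytopathicity was read at the point of full CPE in infected, untreated control wells.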

Felid alphaherpesvirus 1 = assay: Antiviral activity against Feline herpesvirus infected in feline CRFK cells assessed as inhibition of virus-induced cytopathic effect at 0.32 to 100 uM; assay type: functional, organism-based; procedure, shortened: as §1
Feline coronavirus = assay: Antiviral activity against Feline coronavirus infected in feline CRFK cells assessed as inhibition of virus-induced cytopathic effect at 0.32 to 100 uM; assay type: functional, organism-based; procedure, shortened: as §1
Influenza A virus [7] = assay: Antiviral activity against Influenza A virus H1N1 infected in MDCK cells assessed as inhibition of virus-induced cytopathic effect at 0.32 to 100 uM; assay type: functional, organism-based
Procedure, shortened: (§4)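 Confluent MDCK monolayers were infected in the presence of the compound at 100, 40, 8, 1.6 and 0.32 μM. Viral cytopathicity was scored once it was complete in untreated infected control cultures.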

Influenza A virus [8] = assay: Antiviral activity against Influenza A virus H3N2 infected in MDCK cells assessed as inhibition of virus-induced cytopathic effect at 0.32 to 100 uM; assay type: functional, organism-based; procedure, shortened: as §4
Influenza B virus = assay: Antiviral activity against Influenza B virus infected in MDCK cells assessed as inhibition of virus-induced cytopathic effect at 0.32 to 100 uM; assay type: functional, organism-based; procedure, shortened: as §4
[9] = system: Human immunodeficiency virus 1; assay: Antiviral activity against HIV1 3B infected in human CEM cells assessed as inhibition of virus-induced CEM giant cell formation at 0.32 to 100 uM after 4 days; assay type: functional, organism-based; settings: CCRF-CEM
Procedure, shortened: (§5)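 CEM cells (~3 × 10^5 cells/cm³) exposed to 100 CCID50/ml of virus and seeded into wells holding compound dilutions. Incubated 4 days at 37 °C, then giant cell formation examined microscopically.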

[10] = system: Human immunodeficiency virus 2; assay: Antiviral activity against HIV2 ROD infected in human CEM cells assessed as inhibition of virus-induced CEM giant cell formation at 0.32 to 100 uM after 4 days; assay type: functional, organism-based; settings: ISOLATE ROD, CCRF-CEM; procedure, shortened: as §5
[11] = system: Radical scavenging activity; assay: Antioxidant activity assessed as DPPH free radical scavenging activity at 100 uM after 20 mins by spectrophotometric analysis; assay type: functional
Procedure, shortened: (§6)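 0.05 mM DPPH in absolute ethanol mixed with an equal volume of compound in DMSO (final 100 μM). Shaken and left 20 or 60 min, then absorbance read at 517 nm and percent activity calculated. Three replicates, averaged.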

[12] = system: Radical scavenging activity; assay: Antioxidant activity assessed as DPPH free radical scavenging activity at 100 uM after 60 mins by spectrophotometric analysis; assay type: functional; procedure, shortened: as §6
[13] = Antioxidant activity assessed as inhibition of AAPH-induced linoleic acid lipid peroxidation by measuring conjugated diene hydroperoxide level; assay type: functional; parameters: concentration or dose not given beside the values
Procedure, shortened: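 Linoleic acid sodium salt (10 μL of 16 mM) in 0.05 M phosphate buffer pH 7.4 at 37 °C. Oxidation started under air with 50 μL of 40 mM AAPH. Conjugated diene hydroperoxide formation followed as absorbance rise at 234 nm; control contains the same DMSO level. At least triplicate.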

Glycine max = assay: Inhibition of soybean LOX assessed as conversion of sodium linoleate to 13- hydroperoxylinoleic acid at 100 uM
L1210 = assay: Cytostatic activity against mouse L1210 cells after 2 days by coulter counter analysis; assay type: functional, cell-based; settings: L1210, 48 h; procedure, shortened: as §2
[14] = dose or concentration not given here

Row | Compound | inhibition [1] | inhibition (Coxsackievirus B4 [2]) | IC50 (CCRF-CEM) | IC50 (HCT-116) | IC50 (MCF7) | IC50 (NCI-H460) | IC50 (HaCaT) | inhibition (Human alphaherpesvirus 1) | inhibition (Human alphaherpesvirus 2) | inhibition (Vaccinia virus) | inhibition [3] | inhibition (Human respirovirus 3) | inhibition [4] | inhibition (Sindbis virus) | inhibition (Coxsackievirus B4 [5]) | inhibition (Punta Toro virus) | inhibition [6] | inhibition (Felid alphaherpesvirus 1) | inhibition (Feline coronavirus) | inhibition (Influenza A virus [7]) | also measured
1 | CC(C(=O)NNC(=O)NC1CCCC1)c1cccc(Cc2ccccc2)c1 (stereo unspecified) | inactive | inactive | 66 µM | 33 µM | 19 µM | 38 µM | 50 µM | inactive | inactive | inactive | inactive | inactive | inactive | inactive | inactive | inactive | inactive | inactive | inactive | inactive | IC50 (HeLa): 43 µM; inhibition (Influenza A virus [8]): inactive; inhibition (Influenza B virus): inactive; inhibition [9]: inactive; inhibition [10]: inactive; Activity [11]: 4%; Activity [12]: 12%; inhibition [13]: inactive; inhibition (Glycine max): inactive
2 | CC(C)Cc1ccc(C(C)C(=O)NNC(=O)NC(c2ccccc2)c2ccccc2)cc1 (stereo unspecified) | inactive | inactive | 23 µM | 13 µM | 6 µM | 16 µM | 13 µM | inactive | inactive | inactive | inactive | inactive | inactive | inactive | inactive | inactive | inactive | inactive | inactive | inactive | IC50 (L1210): 20 µM; inhibition (Influenza A virus [8]): inactive; inhibition (Influenza B virus): inactive; inhibition [9]: inactive; inhibition [10]: inactive; Activity [11]: inactive; Activity [12]: inactive; inhibition [13, 14]: 74%; inhibition (Glycine max): 46%
3 | CC(C(=O)NNC(=O)NCC1CCCCC1)c1cccc(Cc2ccccc2)c1 (stereo unspecified) | inactive | inactive | 20 µM | 16 µM | 18 µM | 18 µM | 12 µM | inactive | inactive | inactive | inactive | inactive | inactive | inactive | inactive | inactive | inactive | inactive | inactive | inactive | IC50 (L1210): 22 µM; inhibition (Influenza A virus [8]): inactive; inhibition (Influenza B virus): inactive; inhibition [9]: inactive; inhibition [10]: inactive; Activity [11]: 5%; Activity [12]: 12%; inhibition [13, 14]: 61%; inhibition (Glycine max): 9%
4 | CC(C(=O)NNC(=O)NCC1CCCCC1)c1cccc(Oc2ccccc2)c1 (stereo unspecified) | inactive | inactive | 24 µM | 15 µM | 13 µM | 19 µM | 20 µM | inactive | inactive | inactive | inactive | inactive | inactive | inactive | inactive | inactive | inactive | inactive | inactive | inactive | IC50 (L1210): 22 µM; inhibition (Influenza A virus [8]): inactive; inhibition (Influenza B virus): inactive; inhibition [9]: inactive; inhibition [10]: inactive; Activity [11]: 18%; Activity [12]: 21%; inhibition [13, 14]: 64%; inhibition (Glycine max): 12%
